In the library only some 1.3% were active in any assay of this set; here they are far more common.
RAD52 inh: RAD52 (human) annealing inhibition | P43351 | hit rate 0.46% among 360,000 | inhibition, % at 18.7 µM | recombinant RAD52 DNA annealing, FRET fluorescence | AID 651710;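 active = every replicate showing at least 50% inhibition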
RAD54 branch: blocks human RAD54 Holliday junction branch migration. hit rate 0.14% among 360,000. AID 602329. FAM/BHQ fluorescence. inhibition, % at 10.4 µM;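 active = mean normalized replicate activity at least 40 and at least half of replicates scoring 40 or more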;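 note: 0% = median of neutral control wells and 100% = median of positive control wells; inhibitors cause a drop in the FAM fluorescence signal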
Target sequence (Q92698 whole entry, looked up): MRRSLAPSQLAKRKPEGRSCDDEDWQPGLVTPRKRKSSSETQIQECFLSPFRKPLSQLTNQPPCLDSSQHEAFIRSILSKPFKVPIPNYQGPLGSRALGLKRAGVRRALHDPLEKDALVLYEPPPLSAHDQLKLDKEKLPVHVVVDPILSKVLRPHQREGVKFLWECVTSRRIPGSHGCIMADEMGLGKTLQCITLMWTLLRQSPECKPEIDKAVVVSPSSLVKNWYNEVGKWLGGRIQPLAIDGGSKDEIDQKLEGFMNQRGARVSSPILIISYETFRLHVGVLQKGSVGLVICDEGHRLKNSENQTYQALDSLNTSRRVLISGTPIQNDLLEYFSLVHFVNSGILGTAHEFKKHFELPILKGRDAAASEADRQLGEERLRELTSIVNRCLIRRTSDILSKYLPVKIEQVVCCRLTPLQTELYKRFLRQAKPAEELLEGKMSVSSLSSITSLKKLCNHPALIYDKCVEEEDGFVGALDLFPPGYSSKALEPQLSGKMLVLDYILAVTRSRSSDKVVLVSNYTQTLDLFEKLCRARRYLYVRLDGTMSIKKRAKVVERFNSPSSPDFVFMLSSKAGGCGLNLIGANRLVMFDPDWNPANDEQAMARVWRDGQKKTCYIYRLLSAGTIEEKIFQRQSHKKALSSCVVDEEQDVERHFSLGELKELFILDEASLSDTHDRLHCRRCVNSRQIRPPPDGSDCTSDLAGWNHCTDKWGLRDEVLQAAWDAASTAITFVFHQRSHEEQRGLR
S100A4 MyoIIA: blocks human S100A4 binding to myosin IIA peptide. P26447. S100A4/TAMRA-MyoIIA peptide fluorescence polarization. inhibition, % at 10.7 µM. hit rate 0.14% among 360,000;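 active = mean inhibition of at least 70% across replicates, with every replicate also reaching that level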
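assay system = human S100A4 monomer with TAMRA-labelled myosin IIA peptide | also added = labelled myosin peptide probe, 5 nM | incubation = 5 min between mix addition and reading | control set = DMSO and TFP controls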
CASP6 VEID inh: inhibitors of human caspase-6; P55212; purified caspase-6, Z-VEID-R110 cleavage fluorescence; inhibition, % at 12.5 µM; hit rate 0.53% among 350,000; AID 686996;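 active = mean inhibition across replicates at least about 35%, with every replicate also reaching that limit, limit read from the data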;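 note: 0% = median of neutral control wells and 100% = no fluorescence left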
Xi reactivation: reactivates the inactive X chromosome in mouse fibroblasts | XiGFP mouse fibroblasts, % GFP-positive cells imaging, 3 d; cells co-treated with 5-aza-dC sensitizer; scaled so ellipticine positive control = 100% | hit rate 0.055% among 360,000 | activation, % at 7.58 µM;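 active = mean normalized replicate activation at least 10% and every replicate at or above 10%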;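 note: 0% = median of on-plate neutral control wells and 100% = ellipticine 6 µM median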
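Assay system: SV40-immortalized XiGFP fibroblast cells, line 68-5-11; buffer or medium: DMEM plus 5-aza-dC sensitizer; compound: one concentration, pinned; timing: compounds 3 days, fix/stain 15 min at room temperature; benchmarks: positive control ellipticine, 6 µM final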
MLL AF4-AF9 inh: blocks AF4 peptide binding to human AF9; P42568; AlphaScreen, biotin-AF4 peptide binding to FLAG-AF9; inhibition, % at 10 µM; hit rate 0.47% among 350,000;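 active = every replicate reaching a set inhibition limit, whatever the replicate mean, cut at about 25% in these data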;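 note: 0% = plate neutral control median and 100% = total signal loss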
Numbers without * were called inactive; i = inactive; ? = inconclusive; · = no result given; + = active, no number; ! = a repeat was not active.

SMILES | RAD52 inh | RAD54 branch | S100A4 MyoIIA | CASP6 VEID inh | Xi reactivation | MLL AF4-AF9 inh
COc1ccccc1CN(C)C(=O)CN1CCN(CC(=O)Nc2ccccc2Cl)CC1 | -16 | -1 | -3 | 36* | 0 | 1
Cc1noc(C)c1S(=O)(=O)N(C)C[C@@H]1Oc2ccc(NC(=O)NC(C)C)cc2CC(=O)N([C@H](C)CO)C[C@H]1C | 8 | -9 | 4 | 0 | 0 | 2
CCN1CCN(CCNC(=O)c2ccc(/C=C3/Sc4ccccc4N(Cc4cccc(Cl)c4)C3=O)cc2)CC1 | 13 | · | -3 | -137 | 0 | ·
COc1ccc(OC)c(NC(=O)Nc2ccc(O)c3ccccc23)c1 | 0 | -7 | -4 | 54* | 0 | 2
CCC(=O)N1CC(=O)N2[C@H](CO)[C@H](c3ccc(C#CC4CCCC4)cc3)[C@H]2C1 | -11 | · | 136* | 1 | 0 | -3
COc1ccc(N2CCc3c(C)nc4c(OC)cc(OC)cc4c32)c(OC)c1 | · | 44 | · | · | · | ·
COc1ccc2c3c(n(C)c2c1)[C@H](CO)N(Cc1ccccc1OC)CC31CN(C(=O)C2CC2)C1 | · | · | · | · | 0 | ·
CCC(=O)N[C@H]1C=C[C@H](CC(=O)NCC2CCCCC2)O[C@@H]1CO | 3 | -5 | 4 | 4 | 0 | -3
CC(C)Oc1cc(C(=O)N2CCC(N3CCCCC3)CC2)ccc1Nc1nnc(Cl)c(Nc2ccccc2S(C)(=O)=O)n1 | · | 23 | · | · | · | ·
C[C@@H]1CN([C@@H](C)CO)C(=O)c2cc(NC(=O)Nc3ccc(F)cc3)ccc2O[C@@H](C)CCCCO[C@H]1CN(C)S(=O)(=O)c1ccccc1 | 13 | 4 | 0 | -6 | 0 | -1
NCC[C@@H]1CC[C@@H](NC(=O)CCN2CCCCC2)[C@H](CO)O1 | 3 | -18 | -7 | 0 | 0 | 19
CN(Cc1ccccc1)c1ncnc2c1cnn2-c1ccccc1 | -14 | -3 | 1 | 5 | · | 5
COc1ccc(C(=O)NCC(c2ccco2)N2CCCC2)cc1S(=O)(=O)N1CCCCC1C (stereo not given) | -35 | 2 | 5 | 53* | 1 | 3
CN1C(=O)c2cc(NC(=O)c3ccc(Cl)cc3)ccc2OC[C@@H]2O[C@@H](CC(=O)O)CC[C@@H]21 | -6 | -5 | · | · | 0 | ·
O=C(CSc1nc2ccccc2n1CCc1ccccc1)c1ccc(O)c(O)c1 | -3 | -3 | -5 | 70* | 0 | 6
C[C@H]1CCCCO[C@@H](CN(C)Cc2ccc3c(c2)OCO3)[C@@H](C)CN([C@@H](C)CO)C(=O)c2cc(NS(=O)(=O)c3ccc(Cl)cc3)ccc2O1 | 55*! | -1 | -3 | 1 | 0 | 17
Cc1cccc(S(=O)(=O)N2CC[C@H]3[C@H](CO)Nc4ccc(C#Cc5ccc(F)cc5)cc4[C@H]32)c1 | 6 | 6 | -12 | 2 | 0 | -2
CCCCCc1cc(=O)oc2c(C(CCN3CCCC(C)C3)c3ccc(N(C)C)cc3)c(OC)cc(OC)c12 (stereo not given) | · | -10 | · | · | · | ·
COCC(=O)N(C)C[C@H]1Oc2ncc(C3=CCCCC3)cc2C(=O)N([C@@H](C)CO)C[C@@H]1C | -6 | 0 | -2 | 2 | -1 | -5
O=C(O)c1cccc(-n2c(O)c(C=C3N=c4ccccc4=N3)sc2=S)c1 | -50 | -10 | 10 | 59* | 0 | -3
C[C@H](CO)N1C[C@H](C)[C@@H](CN(C)Cc2ccc(Cl)c(Cl)c2)Oc2ccc(NC(=O)CCCN(C)C)cc2CC1=O | 59* | 20 | 0 | -70 | 0 | 18
O=S(=O)(N[C@@H]1CC[C@@H](CCn2cc(-c3ccccn3)nn2)O[C@H]1CO)c1cccc(Cl)c1 | -2 | 1 | 11 | 1 | -1 | 1
CCC(=O)N(C)C[C@@H]1Oc2cc(-c3ccc(C)cc3)ccc2S(=O)(=O)N([C@@H](C)CO)C[C@H]1C | 6 | -3 | 0 | 0 | -1 | 3
O=C(O)c1cc(C(=O)O)cc(N2C(=O)c3ccccc3C2=O)c1 | 13 | · | -2 | 21 | 0 | -1
COc1cccc2c1C(=O)c1c(O)c3c(c(O)c1C2=O)CC(O)(C(=O)CO)CC3OC1CC(N(C)C)C(O)C(C)O1 (stereo not given) | i | · | + | -6 | 3 | ?
SMILES | RAD52 inh | RAD54 branch | S100A4 MyoIIA | CASP6 VEID inh | Xi reactivation | MLL AF4-AF9 inh
C[C@H](CO)N1C[C@H](C)[C@@H](CN(C)C(=O)NC2CCCCC2)Oc2ccc(NC(=O)C3CC3)cc2CC1=O | 8 | 8 | 0 | 0 | -1 | -3
COc1ccc(Nc2c([N+](=O)[O-])ccc3c2=NC2(CCCCC2)N=3)cc1 | -13 | 2 | -5 | 2 | 0 | 34*
CCN1[C@@H]2c3ccc(-c4ccc(F)cc4)c(=O)n3C[C@H]1[C@H](CO)[C@H]2C(=O)Nc1nccs1 | 2 | -2 | 0 | 1 | 0 | -10
O=C1Cc2cc(S(=O)(=O)N3CCNCC3)ccc2N1 | 77* | · | 5 | -27 | 0 | 8
O=C(Nc1ccc2nc3n(c(=O)c2c1)CCCCC3)c1cc([N+](=O)[O-])ccc1F | -3 | 4 | -2 | 7 | 1 | 6
CO[C@@H]1CN(C)C(=O)c2ccc(NS(=O)(=O)c3ccccc3)cc2OC[C@@H](C)N(Cc2cccnc2)C[C@H]1C | -2 | -12 | -1 | -3 | 0 | 1
COc1ccc2c3c(n(C)c2c1)[C@H](CO)N(Cc1ccccc1F)CC31CCN(CC2CC2)CC1 | 20 | · | 6 | -1 | ? | 40*
Nc1cc(S(=O)(=O)O)cc2ccc(S(=O)(=O)O)cc12 | -27 | -6 | 16 | 57* | 0 | -6
CCN(CC)CCCNC1=C(Cl)C(=O)c2ccccc2C1=O | 15 | 32 | -32 | 38* | ? | 5
Cc1ccc(S(=O)(=O)NCC[C@H]2CC[C@@H](NC(=O)c3ccccn3)[C@H](CO)O2)cc1 | -8 | 1 | 5 | 1 | 0 | 1
COc1cc(/C=C(\C(=O)O)c2ccc(S(=O)(=O)N3CCCC3)s2)ccc1OCCC(C)C | -40 | -12 | -20 | 45* | 0 | 1
C[C@H](CO)N1C[C@H](C)[C@@H](CN(C)Cc2ccccc2)Oc2ccc(N(C)C)cc2CC1=O | 5 | 2 | -2 | 0 | 0 | 17
O=C(Nc1ccccc1F)N1CC(=O)N2[C@H](CO)[C@@H](c3ccc(-c4ccccc4)cc3)[C@H]2C1 | -3 | · | 124* | -2 | 0 | -1
O=C1CCc2ccccc2O1 | -10 | -3 | -15 | 1 | · | 0

Compound activity as filed in PubChem.
